Test results from ChEMBL document CHEMBL2346654, “Discovery of biological evaluation of pyrazole/imidazole amides as mGlu5 receptor negative allosteric modulators” (Bioorg Med Chem Lett, 2013).
pIC50: −log10 of the molar value.

target: Metabotropic glutamate receptor 5 (Homo sapiens, UniProt P41594); assay: Negative allosteric modulation of human mGluR5 expressed in HEK293 cells assessed as calcium mobilization by FLIPR assay; type: functional, cell-based; conditions: not given
Sequence (P41594 whole entry): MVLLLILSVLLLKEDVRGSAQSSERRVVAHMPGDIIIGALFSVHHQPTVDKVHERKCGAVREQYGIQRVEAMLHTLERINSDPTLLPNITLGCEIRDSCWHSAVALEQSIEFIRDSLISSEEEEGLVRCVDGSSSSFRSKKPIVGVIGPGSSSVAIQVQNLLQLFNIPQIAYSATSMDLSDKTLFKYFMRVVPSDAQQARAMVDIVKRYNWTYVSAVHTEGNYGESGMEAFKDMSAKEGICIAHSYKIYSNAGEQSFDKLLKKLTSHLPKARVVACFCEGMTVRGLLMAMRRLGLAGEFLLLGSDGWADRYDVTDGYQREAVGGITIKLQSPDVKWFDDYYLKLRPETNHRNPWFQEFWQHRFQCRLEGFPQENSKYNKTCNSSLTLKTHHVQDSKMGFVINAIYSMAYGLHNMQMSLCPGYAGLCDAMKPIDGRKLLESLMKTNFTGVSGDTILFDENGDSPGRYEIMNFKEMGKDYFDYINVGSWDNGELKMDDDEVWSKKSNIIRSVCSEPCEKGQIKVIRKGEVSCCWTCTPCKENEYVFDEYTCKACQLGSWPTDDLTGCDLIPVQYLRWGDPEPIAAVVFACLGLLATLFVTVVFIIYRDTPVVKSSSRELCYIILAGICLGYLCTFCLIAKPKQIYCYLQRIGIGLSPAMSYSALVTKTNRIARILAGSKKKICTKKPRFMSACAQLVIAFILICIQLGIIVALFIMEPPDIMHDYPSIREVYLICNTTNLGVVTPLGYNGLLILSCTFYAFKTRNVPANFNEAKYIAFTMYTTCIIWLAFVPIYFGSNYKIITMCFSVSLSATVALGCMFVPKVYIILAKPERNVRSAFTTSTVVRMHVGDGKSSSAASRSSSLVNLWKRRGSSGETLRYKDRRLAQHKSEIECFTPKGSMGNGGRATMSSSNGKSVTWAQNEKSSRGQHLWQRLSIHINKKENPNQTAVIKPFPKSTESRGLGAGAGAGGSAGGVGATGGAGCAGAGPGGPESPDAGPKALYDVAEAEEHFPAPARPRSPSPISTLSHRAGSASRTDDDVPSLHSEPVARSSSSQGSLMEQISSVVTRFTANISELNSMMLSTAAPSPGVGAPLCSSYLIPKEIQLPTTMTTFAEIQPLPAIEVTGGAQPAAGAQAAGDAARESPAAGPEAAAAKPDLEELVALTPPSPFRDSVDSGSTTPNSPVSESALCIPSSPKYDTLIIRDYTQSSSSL

Compound | pIC50
Cc1cccc(NC(=O)c2nn(C)c(OC3CCCCC3)c2C)n1 | 7.04
Cc1c(C(=O)Nc2ccc(F)cn2)nn(C)c1-c1ccc(F)cc1 | 7.99
Cc1csc(NC(=O)c2nn(C)c(-c3ccc(F)cc3)c2C)n1 | 7.79
Cc1cccc(NC(=O)c2nn(C)c(-c3ccc(Cl)cc3)c2C)n1 | 8.42
Cc1c(C(=O)Nc2cccc(C(F)(F)F)n2)nn(C)c1-c1ccc(F)cc1 | 6.89
Cc1cccc(NC(=O)c2nc(C)n(-c3ccc(Cl)c(Cl)c3)c2C)n1 | 8.24
Cc1cccc(NC(=O)c2nn(C)c(C3CCCCC3)c2C)n1 | 7.60
Cc1cccc(NC(=O)c2nc(C)n(-c3ccc(Cl)cc3)c2C)n1 | 7.77
Cc1cnc(NC(=O)c2nn(C)c(-c3ccc(F)cc3)c2C)s1 | 5.57
Cc1cccc(NC(=O)c2nn(C)c(-c3ccc(N(C)C)cc3)c2C)n1 | 6.19
O=C(Nc1cc(Cl)ccc1O)c1noc2c1CCC2 | 6.43
CCc1c(C(=O)Nc2cccc(C)n2)nn(C)c1-c1ccccc1 | 7.57
Cc1nc(C(=O)Nc2cccc(C(F)(F)F)n2)c(C)n1-c1ccc(F)cc1 | 6.76
Cc1ccc(-c2c(C)c(C(=O)Nc3cccc(C)n3)nn2C)cc1 | 8.28
Cc1cccc(NC(=O)c2nn(C)c3c2CCCC3)n1 | 7.57
Cc1cccc(NC(=O)c2nn(C)c(-c3ccc(C(F)(F)F)cc3)c2C)n1 | 7.42
Cc1c(C(=O)Nc2ccc(Cl)cn2)nn(C)c1-c1ccc(F)cc1 | 6.74
Cc1cccc(NC(=O)c2nn(C)c(OCC3CCCCC3)c2C)n1 | 5.89
Cc1cccc(NC(=O)c2c3c(nn2C)CCCC3)n1 | < 6.00
Cc1ccc(NC(=O)c2nn(C)c(-c3ccc(F)cc3)c2C)nc1 | 7.04
COc1ccc(-n2c(C)nc(C(=O)Nc3cccc(C)n3)c2C)cc1 | 6.83
Cc1c(C(=O)Nc2ccncc2)nn(C)c1-c1ccc(F)cc1 | 6.52
Cc1nc(C(=O)Nc2cccc(C#N)n2)c(C)n1-c1ccc(F)cc1 | 7.11
Cc1cccc(NC(=O)c2nc(C)n(-c3ccc(C(F)(F)F)cc3)c2C)n1 | 7.34

tested on: not listed separately; assay: Half life in rat liver microsomes; conditions: liver microsomes

Compound | half-life [min]
Cc1c(C(=O)Nc2cccc(C(F)(F)F)n2)nn(C)c1-c1ccc(F)cc1 | 58
Cc1cccc(NC(=O)c2nc(C)n(-c3ccc(Cl)c(Cl)c3)c2C)n1 | 134
Cc1cccc(NC(=O)c2nn(C)c(C3CCCCC3)c2C)n1 | 8
Cc1nc(C(=O)Nc2cccc(C(F)(F)F)n2)c(C)n1-c1ccc(F)cc1 | 72
Cc1cccc(NC(=O)c2nn(C)c(-c3ccc(C(F)(F)F)cc3)c2C)n1 | > 300
Cc1c(C(=O)Nc2ccc(Cl)cn2)nn(C)c1-c1ccc(F)cc1 | 219
Cc1ccc(NC(=O)c2nn(C)c(-c3ccc(F)cc3)c2C)nc1 | 67

same assay, conditions: microsomes

Compound | half-life [min]
Cc1c(C(=O)Nc2ccc(F)cn2)nn(C)c1-c1ccc(F)cc1 | > 300
Cc1csc(NC(=O)c2nn(C)c(-c3ccc(F)cc3)c2C)n1 | 61
Cc1cccc(NC(=O)c2nc(C)n(-c3ccc(Cl)cc3)c2C)n1 | 59
Cc1cccc(NC(=O)c2nc(C)n(-c3ccc(C(F)(F)F)cc3)c2C)n1 | > 300

tested on: not listed separately; assay: Half life in mouse liver microsomes; conditions: liver microsomes

Compound | half-life [min]
Cc1c(C(=O)Nc2cccc(C(F)(F)F)n2)nn(C)c1-c1ccc(F)cc1 | 98
Cc1cccc(NC(=O)c2nc(C)n(-c3ccc(Cl)c(Cl)c3)c2C)n1 | 93
Cc1cccc(NC(=O)c2nn(C)c(C3CCCCC3)c2C)n1 | 28
Cc1nc(C(=O)Nc2cccc(C(F)(F)F)n2)c(C)n1-c1ccc(F)cc1 | 158
Cc1cccc(NC(=O)c2nn(C)c(-c3ccc(C(F)(F)F)cc3)c2C)n1 | 194
Cc1c(C(=O)Nc2ccc(Cl)cn2)nn(C)c1-c1ccc(F)cc1 | 16
Cc1ccc(NC(=O)c2nn(C)c(-c3ccc(F)cc3)c2C)nc1 | 13

same assay, conditions: microsomes

Compound | half-life [min]
Cc1c(C(=O)Nc2ccc(F)cn2)nn(C)c1-c1ccc(F)cc1 | 39
Cc1csc(NC(=O)c2nn(C)c(-c3ccc(F)cc3)c2C)n1 | 45
Cc1cccc(NC(=O)c2nc(C)n(-c3ccc(Cl)cc3)c2C)n1 | 81
Cc1cccc(NC(=O)c2nc(C)n(-c3ccc(C(F)(F)F)cc3)c2C)n1 | > 300

tested on: Mus musculus; assay: Antidepressant activity in ICR mouse assessed as decrease in immobility time at 10 mg/kg, po administered 1 hr before test measured for 4 mins following training for 2 mins by forced swimming test; type: functional; set-up: scale not given: the % may be the effect or the level left; conditions: not given
Procedure, shortened: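 Mouse forced swim test: ICR mice dosed orally 1 h before testing; 2 min training, then immobility duration recorded over 4 min. Activity expressed as % decrease in immobility duration. Mean ± SEM, n = 8; Dunnett's multiple comparisons after one-way ANOVA (p < 0.05).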

Compound | Activity [%]
Cc1c(C(=O)Nc2ccc(F)cn2)nn(C)c1-c1ccc(F)cc1 | 36.8
Cc1csc(NC(=O)c2nn(C)c(-c3ccc(F)cc3)c2C)n1 | 32.8
Cc1cccc(NC(=O)c2nn(C)c(-c3ccc(Cl)cc3)c2C)n1 | 51.4
Cc1cccc(NC(=O)c2nc(C)n(-c3ccc(Cl)c(Cl)c3)c2C)n1 | 85.2
Cc1ccc(-c2c(C)c(C(=O)Nc3cccc(C)n3)nn2C)cc1 | 30.8
Cc1cccc(NC(=O)c2nn(C)c(-c3ccc(C(F)(F)F)cc3)c2C)n1 | 18.5

tested on: not listed separately; assay: Half life in human liver microsomes; conditions: liver microsomes

Compound | half-life [min]
Cc1c(C(=O)Nc2cccc(C(F)(F)F)n2)nn(C)c1-c1ccc(F)cc1 | 269
Cc1cccc(NC(=O)c2nc(C)n(-c3ccc(Cl)c(Cl)c3)c2C)n1 | 122
Cc1cccc(NC(=O)c2nn(C)c(C3CCCCC3)c2C)n1 | 83
Cc1nc(C(=O)Nc2cccc(C(F)(F)F)n2)c(C)n1-c1ccc(F)cc1 | 196
Cc1cccc(NC(=O)c2nn(C)c(-c3ccc(C(F)(F)F)cc3)c2C)n1 | > 300
Cc1c(C(=O)Nc2ccc(Cl)cn2)nn(C)c1-c1ccc(F)cc1 | > 300
Cc1ccc(NC(=O)c2nn(C)c(-c3ccc(F)cc3)c2C)nc1 | 26

same assay, conditions: microsomes

Compound | half-life [min]
Cc1c(C(=O)Nc2ccc(F)cn2)nn(C)c1-c1ccc(F)cc1 | > 300
Cc1csc(NC(=O)c2nn(C)c(-c3ccc(F)cc3)c2C)n1 | 122
Cc1cccc(NC(=O)c2nc(C)n(-c3ccc(Cl)cc3)c2C)n1 | 54
Cc1cccc(NC(=O)c2nc(C)n(-c3ccc(C(F)(F)F)cc3)c2C)n1 | > 300
